RAD54 branch = inhibitors of human RAD54 branch migration | Q92698 | RAD54 Holliday junction branch migration, FAM/BHQ fluorescence | inhibition, % at 10.4 µM | actives 0.14% (n = 360,000);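 active = mean normalized replicate activity at least 40 and at least half of replicates scoring 40 or more; inconclusive = only one of the two criteria met; inactive = mean below 40 and under half of replicates reaching 40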;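 note: 0% = median of neutral control wells and 100% = median of positive control wells; inhibitors cause a drop in the FAM fluorescence signal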
Cneo AK release = causes C. neoformans cell lysis; adenylate kinase release luminescence, 4 h; normalised: neutral wells 0, clomiphene wells 100; lysis activity, % at 15 µM; actives 0.2% (n = 360,000); AID 651654;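 active = mean lysis activity across replicates of at least 80%, whatever share of replicates individually reach that level; inactive = mean lysis activity below 80%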
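Signal: Adenylate kinase release luminescence | Assay system: Log-phase Cryptococcus neoformans yeast cells | Input: Cells at 5 × 10^6 per mL | Buffer or medium: Fresh YPD growth medium | Compound: Single dose | Schedule: Static 4 h at 37 °C with compound, 1 h detection | Controls: Clomiphene | Read-out: Luminescence rise reflecting yeast cell lysis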
rRNA inh HTS = inhibits bacterial ribosomal RNA function over humanized ribosomes; GFP signal change (wild-type ribosome), % (test concentration not listed); AID 720706; actives 1.6% (n = 350,000); E. coli WT GFP vs humanized-ribosome RFP mutants, fluorescence, 24 h; stronger effect = lower value; DMSO median 0, no signal -100;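 active = significant combined selectivity score with lowered wild-type GFP, culture density cut under 30%, mutant RFP and density less affected; inactive = any of these conditions unmet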
RAD52 anneal inh = RAD52 (human) annealing inhibition. AID 651710. actives 0.46% (n = 360,000). recombinant RAD52 DNA annealing, FRET fluorescence. inhibition, % at 18.7 µM. P43351;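 active = every replicate showing at least 50% inhibition; inconclusive = mean inhibition at least 50% but not in every replicate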
Target sequence (P43351 whole entry, looked up): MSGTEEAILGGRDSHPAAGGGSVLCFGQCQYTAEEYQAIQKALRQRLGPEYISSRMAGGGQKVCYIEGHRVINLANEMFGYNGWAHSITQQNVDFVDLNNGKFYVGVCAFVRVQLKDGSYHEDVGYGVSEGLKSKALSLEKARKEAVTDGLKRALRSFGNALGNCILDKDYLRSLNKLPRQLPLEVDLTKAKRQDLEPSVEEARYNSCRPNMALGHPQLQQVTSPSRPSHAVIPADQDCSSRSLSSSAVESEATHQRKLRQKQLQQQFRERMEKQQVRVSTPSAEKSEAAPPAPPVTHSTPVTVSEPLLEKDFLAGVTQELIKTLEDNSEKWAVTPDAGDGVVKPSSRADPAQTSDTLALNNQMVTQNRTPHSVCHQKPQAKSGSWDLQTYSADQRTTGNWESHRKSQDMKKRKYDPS
PglD inh = PglD (C. jejuni) enzyme inhibition; actives 0.098% (n = 360,000); AID 602405; purified PglD enzyme, DTNB colorimetric CoA detection; inhibition, % at 12.5 µM; in the data active = inhibition above about 16%, passing the limit was not always enough; inconclusive = no clear call, values can overlap the other calls
AID977621 = growth inhibition of wild-type GFP E. coli, dose response, H69 mutant RFP, cherry-pick; shares compounds with rRNA inh HTS; E. coli wild-type GFP strain growth, fluorescence, 24 h; activity change, negative = inhibition at 50 µM; 1,900 tested, under 10 active;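 active = Wild-type ribosome reporter drop at least double the humanized mutant ribosome reporter drop, growth loss under a set limit; inconclusive = no clear call, values can overlap the other calls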;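 note: wild-type GFP and H69 mutant RFP strains grown together 50/50 in each well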
AID977628 = growth of wild-type and h24-humanized E. coli strains – h24 mutant RFP vs wild-type GFP, cherry-pick, dose response; shares compounds with rRNA inh HTS; 1,900 tested, under 10 active; activity change, negative = inhibition at 50 µM; E. coli WT GFP strain growth, fluorescence, 24 h;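 active = compound lowering the normal-ribosome reporter at least twice as much as the humanized-ribosome reporter, growth loss under a set limit; inconclusive = no clear call, values can overlap the other calls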;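 note: wild-type GFP and h24 humanized RFP strains co-cultured 1 to 1 per well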
* marks the source's active call; other numbers are inactive results; ? = inconclusive; . = no result shown. Only some compounds are listed: those with a hit (about 1.9% of all), similar ones and a draw of the others.

SMILES | RAD54 branch | Cneo AK release | rRNA inh HTS | RAD52 anneal inh | PglD inh | AID977621 | AID977628
C[C@H]1CCCCO[C@@H](CN(C)C(=O)Nc2ccc(F)cc2)[C@@H](C)CN([C@@H](C)CO)C(=O)c2cc(NC(=O)c3ccccc3)ccc2O1 | -2.8 | 58.0 | -2.6 | 24.7 | 2.0 | . | .
CO[C@@H]1CN(C)C(=O)c2cc(NC(=O)c3cnccn3)ccc2OC[C@H](C)N(CC2CC2)C[C@H]1C | . | . | 0.4 | 9.4 | . | . | .
C[C@H](CO)N1C[C@H](C)[C@H](CN(C)C(=O)Cc2ccccc2)OCCCC[C@H](C)Oc2ccc(NC(=O)CCC(F)(F)F)cc2C1=O | 1.4 | -0.2 | -1.7 | . | -4.3 | . | .
COc1ccc2nc(SCC(=O)Nc3ccccc3)[nH]c2c1 | . | . | -20.3* | 3.2 | . | -21.2 | .
Cc1ccc(S(=O)(=O)Nc2ccc3c(c2)C(=O)N([C@H](C)CO)C[C@@H](C)[C@H](CN(C)C(=O)c2ccccc2)OCCCC[C@@H](C)O3)cc1 | -1.7 | 0.6 | -15.9* | 20.1 | 1.6 | -4.48 | ?
C=C(C)Cn1c(=O)c2c(nc3n2CC(C)CN3Cc2ccccc2)n(C)c1=O (stereo not given) | 8.8 | -4.5 | -23.8* | -5.5 | -26.4 | -15.6 | ?
COc1cccc(S(=O)(=O)N2CCCCN3[C@H](CO)[C@H](c4ccc(C#CC(C)C)cc4)[C@@H]3C2)c1 | 2.5 | -1.2 | -3.5 | -21.2 | -3.7 | 4.6 | .
COc1ccc2c3c([nH]c2c1)[C@H](CO)N(C(=O)C1CCCCC1)CC31CCN(C)CC1 | . | . | 3.7 | 0.8 | . | . | .
O=C(CSc1nc2nc(-c3cccs3)cc(C(F)(F)F)c2c(=O)[nH]1)Nc1ccc(F)c(F)c1 | . | . | 6.0 | -12.8 | . | . | .
C[C@@H]1CN([C@@H](C)CO)C(=O)c2cc(NC(=O)c3ccncc3)ccc2O[C@@H](C)CCCCO[C@H]1CN(C)Cc1ccncc1 | 3.9 | -0.8 | -2.8 | -14.8 | -1.0 | . | .
COc1ccc(-c2csc(C)n2)cc1Br | 3.1 | 3.8 | -29.4* | 2.0 | 3.7 | -17.4 | -12.6
CC(C)n1nnnc1C1c2ccccc2C(=O)N1CCOc1ccccc1 (stereo not given) | . | . | -18.2* | -0.9 | . | -7.51 | -16
CC1(c2ccc3ccccc3c2)NC(=O)N(CC(=O)N2CCN(c3ccccc3O)CC2)C1=O (stereo not given) | -0.1 | -2.5 | -19.6* | -20.5 | -3.4 | -4.59 | -6.53
O=C(NCc1ccccc1)c1ccc(-c2ccccc2F)o1 | -5.5 | -0.7 | -37.5* | -18.3 | 12.4 | -22.2 | ?
CCOC(=O)c1c(NC(C)=O)sc2c(OC)cccc12 | 3.7 | -1.3 | . | . | -5.0 | . | .
O=C(Nc1ccc(Cl)cn1)c1ccc([N+](=O)[O-])o1 | . | . | -20.6* | -12.3 | . | -14.1 | -12.3
C[C@H](CO)N1C[C@H](C)[C@@H](CN(C)C(=O)C2CCC2)Oc2cc(Br)ccc2S1(=O)=O | . | . | -4.9 | . | . | . | .
COc1ccc(-c2csc3ncn(-c4ccc(C)cc4)c(=O)c23)cc1OC | -0.7 | 0.0 | -22.7* | 3.8 | -6.4 | ? | .
Cc1ccc(S(=O)(=O)NC[C@@H]2CC[C@@H]3[C@@H](CN3Cc3ccccc3C(=O)O)O2)cc1 | . | . | . | 3.3 | . | . | .
O=C(C[C@H]1CC[C@H]2[C@@H](COC[C@@H](O)CN2Cc2cc(F)ccc2F)O1)NCc1ccccc1 | 1.9 | -2.5 | -12.2 | 15.7 | 2.8 | . | .
O=C(CSc1nc2ccccc2[nH]1)Nc1ccccc1F | 5.3 | 1.0 | -25.9* | -0.8 | -3.7 | . | ?
Cc1cc(NC(=O)CN2CCN(c3cccc(Cl)c3)CC2)no1 | . | . | -15.4* | -23.2 | . | . | ?
COc1ccc(NC(=O)CCS(=O)(=O)c2ccccc2Cl)cc1S(=O)(=O)Nc1ccc(Cl)cc1 | . | . | -19.4* | -56.0 | . | -7.71 | .
CC(=O)c1ccc(NC(=O)c2ccc([N+](=O)[O-])o2)cc1 | -0.4 | -2.2 | -15.0* | -7.6 | -5.0 | . | -6.02
CC(C)NC(=O)N(C)C[C@@H]1Oc2c(NS(C)(=O)=O)cccc2C(=O)N(C)C[C@@H]1C | . | . | 2.2 | . | . | . | .
SMILES | RAD54 branch | Cneo AK release | rRNA inh HTS | RAD52 anneal inh | PglD inh | AID977621 | AID977628
O=C(c1ccccc1)C1CN(Cc2ccccc2)CCC1(O)c1ccccc1 (stereo not given) | 3.0 | -0.4 | -17.5* | -21.3 | -4.0 | -0.751 | .
COc1ccc(C(=O)n2cnc3ccccc32)cc1Br | 2.2 | 0.7 | 0.8 | 1.6 | -1.5 | . | .
OCCCn1c(-c2ccccc2)nc(=S)c2c1CCCC2 | -4.2 | 10.2 | . | . | 5.2 | . | .
CCN(c1ccccc1)S(=O)(=O)c1ccc(Cl)c(NC(=O)CSc2nncs2)c1 | -8.1 | 1.6 | . | . | 1.0 | . | .
CN(C(=O)CN1C(=O)NC2(CCc3ccccc32)C1=O)C1CCCCC1 (stereo not given) | 4.7 | 0.9 | -13.2* | -6.4 | 1.5 | ? | -13.6
COc1ccccc1C#Cc1cnc2c(c1)C(=O)N([C@H](C)CO)C[C@@H](C)[C@@H](CN(C)C(=O)CC1CC1)O2 | . | . | 7.1 | 4.7 | . | . | .
COc1cccc(S(=O)(=O)N2CCCCN3[C@H](CO)[C@@H](c4ccc(C#CC(C)C)cc4)[C@H]3C2)c1 | -3.9 | 5.9 | -47.2* | 6.7 | -5.2 | . | ?
CC(=O)N1CCN(c2nc(-c3cccs3)nc3ccccc23)CC1 | . | . | -24.2* | -13.4 | . | -2.9 | .
COCCCNC(=O)C[C@@H]1C[C@@]2(C(=O)OC)CCCCC=C2N(Cc2ccccc2)C1=O | . | . | -12.3 | -14.2 | . | . | .
O=C(c1cccnc1)N1CCCCN2[C@H](CO)[C@H](c3ccc(C#Cc4ccccc4)cc3)[C@H]2C1 | 1.1 | -1.1 | . | . | -2.1 | . | .
COc1cccc(-c2ccc([C@@H]3[C@H](CO)N4CCCCN(S(=O)(=O)c5cccs5)C[C@@H]34)cc2)c1 | 3.1 | 7.0 | -45.7* | 45.6 | 0.9 | . | ?
C[C@H]1CN([C@@H](C)CO)C(=O)c2cc(NC(=O)CCC(F)(F)F)ccc2O[C@H]1CN(C)C(=O)Nc1ccc2c(c1)OCO2 | 5.2 | -1.0 | 3.7 | -4.5 | 2.1 | . | .
Cc1ccc(S(=O)(=O)NCc2c(-c3ccccc3)noc2C)cc1 | . | . | -23.2* | -5.3 | . | -8.59 | -18
COc1ccc2c3c([nH]c2c1)[C@H](CO)N(S(C)(=O)=O)CC31CCN(C(=O)c2ccncc2)CC1 | . | . | 0.6 | -12.4 | . | . | .
CC(=O)c1cccc(NC(=O)C2CCCN(S(C)(=O)=O)C2)c1 (stereo not given) | 5.7 | 6.9 | -27.3* | -15.1 | 0.5 | 2.1 | 1.1
COc1cccc(-c2ccc(NC(=O)C3CCCN(Cc4cnn(C(C)C)c4)C3)cc2)c1 (stereo not given) | 8.6 | -0.8 | -24.2* | -12.3 | -3.5 | . | -0.471
COc1ccc(NC(=O)Nc2ccc3c(c2)[C@H]2C[C@H](CC(=O)O)O[C@@H](CO)[C@H]2O3)cc1 | -7.2 | -2.3 | 0.4 | -2.4 | 1.5 | . | .

Screens from PubChem BioAssay.
